Values after ≈ are worked out from the molar mass of the structure shown.
What was measured:
Format in all cases: functional
Staphylococcus aureus [1] = test: Minimum inhibitory concentration against Staphylococcus aureus A 5177 MLSB-i
In short: (§1)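 MICs were determined by agar dilution following National Committee for Clinical Laboratory Standards recommendations. Values are in µg/mL.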

Staphylococcus aureus [2] = test: Minimum inhibitory concentration against Staphylococcus aureus A 5278 MLSB-c; in short: as §1
[3] = Minimum inhibitory concentration against Streptococcus pyogenes PIU2548 efflux; in short: as §1
Streptococcus pneumoniae [4] = test: Minimum inhibitory concentration against Streptococcus pneumoniae 5649 efflux; in short: as §1
[5] = Minimum inhibitory concentration against Streptococcus pneumoniae 5737 MLSB; in short: as §1
Streptococcus pneumoniae [6] = test: Minimum inhibitory concentration against Streptococcus pneumoniae ATCC 6303 Ery-S; in short: as §1
[7] = Minimum inhibitory concentration against Streptococcus pyogenes 930MLSB; in short: as §1
Staphylococcus aureus [8] = test: Minimum inhibitory concentration against Staphylococcus aureus ATCC 6538PEry-S; settings: ATCC 6538P; in short: as §1
[9] = Minimum inhibitory concentration against Streptococcus pyogenes EES 61 Ery-S; in short: as §1
[10] = Minimum inhibitory concentration against Haemophilus influenzae DILL Amp-R; in short: as §1

Compound | MIC (Staphylococcus aureus [1]) [µg/mL] | MIC (Staphylococcus aureus [2]) [µg/mL] | MIC [3] [µg/mL] | MIC (Streptococcus pneumoniae [4]) [µg/mL] | MIC [5] [µg/mL] | MIC (Streptococcus pneumoniae [6]) [µg/mL] | MIC [7] [µg/mL] | MIC (Staphylococcus aureus [8]) [µg/mL] | MIC [9] [µg/mL] | MIC [10] [µg/mL]
CC[C@H]1OC(=O)[C@H](C)C(=O)[C@H](C)[C@@H](O[C@@H]2O[C@H](C)C[C@H](N(C)C)[C@H]2O)[C@](C)(OC/C=C/c2cnc3ncccc3c2)C[C@@H](C)C(=O)[C@H](C)[C@H]2NC(=O)O[C@@]21C | 0.05 (≈ 0.0652 µM) | > 100 | 2 (≈ 2.61 µM) | 2 (≈ 2.61 µM) | 0.5 (≈ 0.652 µM) | 0.03 (≈ 0.0391 µM) | 0.5 (≈ 0.652 µM) | 0.05 (≈ 0.0652 µM) | 0.03 (≈ 0.0391 µM) | 2 (≈ 2.61 µM)
CC[C@H]1OC(=O)[C@H](C)[C@@H](O[C@H]2C[C@@](C)(OC)[C@@H](O)[C@H](C)O2)[C@H](C)[C@@H](O[C@@H]2O[C@H](C)C[C@H](N(C)C)[C@H]2O)[C@](C)(OC/C=C/c2cnc3ccccc3c2)C[C@@H](C)C(=O)[C@H](C)[C@H]2NC(=O)O[C@@]21C | 3.1 (≈ 3.35 µM) | > 100 | 1 (≈ 1.08 µM) | 1 (≈ 1.08 µM) | 8 (≈ 8.64 µM) | 0.03 (≈ 0.0324 µM) | 8 (≈ 8.64 µM) | 0.2 (≈ 0.216 µM) | 0.03 (≈ 0.0324 µM) | 2 (≈ 2.16 µM)
C=CCO[C@]1(C)C[C@@H](C)C(=O)[C@H](C)[C@H]2NC(=O)O[C@]2(C)[C@@H](CC)OC(=O)[C@H](C)[C@@H](O[C@H]2C[C@@](C)(OC)[C@@H](O)[C@H](C)O2)[C@H](C)[C@H]1O[C@@H]1O[C@H](C)C[C@H](N(C)C)[C@H]1O | 0.78 (≈ 0.976 µM) | > 100 | 8 (≈ 10 µM) | 2 (≈ 2.5 µM) | > 128 | 0.03 (≈ 0.0375 µM) | > 128 | 0.2 (≈ 0.25 µM) | 0.03 (≈ 0.0375 µM) | 2 (≈ 2.5 µM)
CC[C@H]1OC(=O)[C@H](C)C(=O)[C@H](C)[C@@H](O[C@@H]2O[C@H](C)C[C@H](N(C)C)[C@H]2O)[C@](C)(OCCNCc2ccncc2)C[C@@H](C)C(=O)[C@H](C)[C@@H](O)[C@]1(C)O | 3.1 (≈ 4.38 µM) | > 100 | 1.56 (≈ 2.2 µM) | 2 (≈ 2.83 µM) | > 128 | 0.25 (≈ 0.353 µM) | > 100 | 6.2 (≈ 8.76 µM) | 0.39 (≈ 0.551 µM) | 32 (≈ 45.2 µM)
CC[C@H]1OC(=O)[C@H](C)C(=O)[C@H](C)[C@@H](O[C@@H]2O[C@H](C)C[C@H](N(C)C)[C@H]2O)[C@](C)(OCCCc2ccccc2)C[C@@H](C)C(=O)[C@H](C)[C@@H](O)[C@]1(C)O | 6.2 (≈ 8.96 µM) | > 100 | 4 (≈ 5.78 µM) | 1 (≈ 1.45 µM) | 32 (≈ 46.2 µM) | 1 (≈ 1.45 µM) | 64 (≈ 92.5 µM) | 6.2 (≈ 8.96 µM) | 0.5 (≈ 0.723 µM) | > 64
CC[C@H]1OC(=O)[C@H](C)[C@@H](O[C@H]2C[C@@](C)(OC)[C@@H](O)[C@H](C)O2)[C@H](C)[C@@H](O[C@@H]2O[C@H](C)C[C@H](N(C)C)[C@H]2O)[C@](C)(OC/C=C/c2ccccc2)C[C@@H](C)C(=O)[C@H](C)[C@@H](O)[C@]1(C)O | 6.2 (≈ 7.29 µM) | > 100 | 16 (≈ 18.8 µM) | 4 (≈ 4.71 µM) | 32 (≈ 37.6 µM) | 0.06 (≈ 0.0706 µM) | 32 (≈ 37.6 µM) | 0.39 (≈ 0.459 µM) | 0.03 (≈ 0.0353 µM) | 4 (≈ 4.71 µM)
CC[C@H]1OC(=O)[C@H](C)C(=O)[C@H](C)[C@@H](O[C@@H]2O[C@H](C)C[C@H](N(C)C)[C@H]2O)[C@](C)(OC/C=C/c2ccc3nnccc3c2)C[C@@H](C)C(=O)[C@H](C)[C@H]2NC(=O)O[C@@]21C | 0.05 (≈ 0.0652 µM) | > 100 | 0.5 (≈ 0.652 µM) | 0.5 (≈ 0.652 µM) | 1 (≈ 1.3 µM) | 0.015 (≈ 0.0196 µM) | 4 (≈ 5.22 µM) | 0.05 (≈ 0.0652 µM) | 0.03 (≈ 0.0391 µM) | 2 (≈ 2.61 µM)
CC[C@H]1OC(=O)[C@H](C)[C@@H](O[C@H]2C[C@@](C)(OC)[C@@H](O)[C@H](C)O2)[C@H](C)[C@@H](O[C@@H]2O[C@H](C)C[C@H](N(C)C)[C@H]2O)[C@](C)(OC/C=C/c2cnc3ccccc3c2)C[C@@H](C)C(=O)[C@H](C)[C@@H](O)[C@]1(C)O | 3.1 (≈ 3.44 µM) | > 100 | 4 (≈ 4.44 µM) | 4 (≈ 4.44 µM) | 128 (≈ 142 µM) | 0.06 (≈ 0.0666 µM) | 64 (≈ 71 µM) | 0.2 (≈ 0.222 µM) | 0.06 (≈ 0.0666 µM) | 8 (≈ 8.88 µM)
CC[C@H]1OC(=O)[C@H](C)C(=O)[C@H](C)[C@@H](O[C@@H]2O[C@H](C)C[C@H](N(C)C)[C@H]2O)[C@](C)(OCC2CC2c2cnc3ccccc3c2)C[C@@H](C)C(=O)[C@H](C)[C@H]2NC(=O)O[C@@]21C (stereo not given in full) | 0.05 (≈ 0.0641 µM) | > 100 | 0.25 (≈ 0.321 µM) | 0.5 (≈ 0.641 µM) | 32 (≈ 41 µM) | 0.03 (≈ 0.0385 µM) | 4 (≈ 5.13 µM) | 0.05 (≈ 0.0641 µM) | 0.03 (≈ 0.0385 µM) | –
CC[C@H]1OC(=O)[C@H](C)C(=O)[C@H](C)[C@@H](O[C@@H]2O[C@H](C)C[C@H](N(C)C)[C@H]2O)[C@](C)(OCCN)C[C@@H](C)C(=O)[C@H](C)[C@@H](O)[C@]1(C)O | 25 (≈ 40.5 µM) | > 100 | 12.5 (≈ 20.3 µM) | – | – | – | > 100 | 25 (≈ 40.5 µM) | 6.2 (≈ 10.1 µM) | –
